What was measured:
[1] = molecular target: Metabotropic glutamate receptor 1 (Homo sapiens, UniProt Q13255); experiment: Tested for in vitro antagonistic activity against Metabotropic glutamate receptor 1; format: functional
How it was run: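 Ca2+ flux assay at mGlu1a, with compounds tested in both agonist and antagonist modes. Initial screen at 10 µM; concentration-response curves generated where inhibition was seen.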

Rattus norvegicus [2] = experiment: In vivo intraperitoneal effective dose to block fear conditioning in rats was determined by FPS (fear potentiated startle) model of anxiety; format: functional; conditions: ip
How it was run: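 Fear-potentiated startle anxiety model in rats. Compound given ip and measurement taken 1 h after administration. 8 rats/group. ED50 reported as mean, with ED50 values from individual experiments (95% confidence interval).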

Rattus norvegicus [3] = experiment: Amount in vivo in rat brain after intraperitoneal dose of 3 mg/Kg; format: ADME, organism-based; conditions: ip, read-out: Brain level
How it was run: (§1)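 Rats given 3 mg/kg ip; brain (hippocampus) and plasma drug levels measured 1 h after dosing. Mean ± SEM, n = rats per group.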

[4] = LogD value was determined; format: physicochemical; conditions: octanol/water
How it was run: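 log D determined by an HPLC method.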

[5] = molecular target: T1, Amine oxidase [flavin-containing] A (Mus musculus, UniProt Q64133); experiment: Tested for in vitro antagonistic activity against Monoamine oxidase A; format: functional
T1 sequence (Q64133 whole entry): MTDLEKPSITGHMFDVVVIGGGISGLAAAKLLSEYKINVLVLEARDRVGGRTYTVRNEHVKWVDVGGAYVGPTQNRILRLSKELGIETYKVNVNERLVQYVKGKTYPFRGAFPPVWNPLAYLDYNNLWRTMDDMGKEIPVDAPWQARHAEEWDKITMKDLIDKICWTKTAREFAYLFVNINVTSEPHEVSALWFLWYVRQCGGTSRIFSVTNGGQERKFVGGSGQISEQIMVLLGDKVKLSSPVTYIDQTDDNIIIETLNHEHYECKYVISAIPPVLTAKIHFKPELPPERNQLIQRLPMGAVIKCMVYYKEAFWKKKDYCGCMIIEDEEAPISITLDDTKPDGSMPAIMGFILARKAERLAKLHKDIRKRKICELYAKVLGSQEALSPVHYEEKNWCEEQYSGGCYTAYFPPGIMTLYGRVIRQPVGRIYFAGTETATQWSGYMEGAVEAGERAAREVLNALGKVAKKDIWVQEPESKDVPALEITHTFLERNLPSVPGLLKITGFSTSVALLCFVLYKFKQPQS
How it was run: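 Displacement of [125I]RTI-55 binding at MAOA. IC50 given with range in parentheses. Initial screen at 10 µM, followed by concentration-response curves where inhibition was detected.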

Rattus norvegicus [6] = experiment: (§2) Amount in vivo in rat plasma after intraperitoneal dose of 3 mg/Kg; format: ADME, organism-based; conditions: ip, read-out: Plasma level; how it was run: as §1
Rattus norvegicus [7] = experiment: Amount in vivo in rat cerebrospinal fluid (CSF) after oral dose of 30 mg/Kg; conditions: read-out: CSF levels
[8] = molecular target: T2, Glutamate receptor ionotropic, NMDA 2B (Homo sapiens, UniProt Q05586+Q13224); experiment: Tested for in vitro antagonistic activity against recombinant human N-methyl-D-aspartate glutamate receptor 2B; format: functional
T2 sequence (Q13224 whole entry, one chain of several): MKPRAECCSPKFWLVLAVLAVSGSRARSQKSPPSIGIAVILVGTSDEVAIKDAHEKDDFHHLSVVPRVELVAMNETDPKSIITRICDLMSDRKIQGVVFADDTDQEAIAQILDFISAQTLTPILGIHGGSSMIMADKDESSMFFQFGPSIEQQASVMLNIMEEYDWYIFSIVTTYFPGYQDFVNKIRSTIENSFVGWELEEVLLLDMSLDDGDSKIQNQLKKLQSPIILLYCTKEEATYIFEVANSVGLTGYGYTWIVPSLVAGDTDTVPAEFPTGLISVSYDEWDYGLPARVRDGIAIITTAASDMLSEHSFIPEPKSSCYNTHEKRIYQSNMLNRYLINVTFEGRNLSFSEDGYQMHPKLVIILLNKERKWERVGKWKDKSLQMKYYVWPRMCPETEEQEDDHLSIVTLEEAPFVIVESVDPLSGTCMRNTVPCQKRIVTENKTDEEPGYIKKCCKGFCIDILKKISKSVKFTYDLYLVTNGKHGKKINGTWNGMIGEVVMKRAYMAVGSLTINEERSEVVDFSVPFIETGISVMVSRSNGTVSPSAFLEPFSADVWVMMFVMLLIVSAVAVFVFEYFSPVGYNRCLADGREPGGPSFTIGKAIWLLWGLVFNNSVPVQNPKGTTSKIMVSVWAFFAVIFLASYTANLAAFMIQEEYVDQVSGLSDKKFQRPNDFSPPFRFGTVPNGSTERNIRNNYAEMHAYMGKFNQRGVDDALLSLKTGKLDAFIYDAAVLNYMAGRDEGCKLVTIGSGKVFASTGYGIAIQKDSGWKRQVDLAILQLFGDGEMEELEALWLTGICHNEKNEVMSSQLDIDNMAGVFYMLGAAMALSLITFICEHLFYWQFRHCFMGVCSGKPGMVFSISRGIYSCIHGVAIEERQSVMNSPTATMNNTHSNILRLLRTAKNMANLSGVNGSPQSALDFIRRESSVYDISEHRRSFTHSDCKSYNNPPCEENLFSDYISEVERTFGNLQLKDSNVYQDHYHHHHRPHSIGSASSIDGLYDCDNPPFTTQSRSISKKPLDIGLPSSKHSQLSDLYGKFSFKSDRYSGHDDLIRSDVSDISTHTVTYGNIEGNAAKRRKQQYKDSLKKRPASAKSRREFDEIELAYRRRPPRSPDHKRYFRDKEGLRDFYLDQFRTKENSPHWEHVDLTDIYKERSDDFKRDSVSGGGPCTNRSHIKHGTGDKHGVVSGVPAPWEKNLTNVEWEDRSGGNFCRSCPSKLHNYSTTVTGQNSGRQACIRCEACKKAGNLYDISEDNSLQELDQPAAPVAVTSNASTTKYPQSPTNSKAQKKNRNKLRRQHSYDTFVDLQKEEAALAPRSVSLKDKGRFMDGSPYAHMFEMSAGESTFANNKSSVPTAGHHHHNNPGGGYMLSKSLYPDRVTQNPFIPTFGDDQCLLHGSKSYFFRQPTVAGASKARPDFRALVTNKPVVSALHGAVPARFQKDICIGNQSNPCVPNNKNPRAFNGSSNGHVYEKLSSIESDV
How it was run: (§3)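 Cell line stably expressing recombinant human NR1A/2B NMDA receptors. Inhibition of NMDA/glycine-evoked rise in intracellular Ca2+. Six-point concentration-response curve with 8-22 cells per concentration.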

[9] = molecular target: Metabotropic glutamate receptor 5 (Homo sapiens, UniProt P41594); experiment: Tested in vitro against human recombinant Metabotropic glutamate receptor 5 stably expressed in LtK cells by [Ca2+] flux assay using glutamate as agonist
Sequence of Metabotropic glutamate receptor 5 (Homo sapiens, UniProt P41594) (P41594 whole entry): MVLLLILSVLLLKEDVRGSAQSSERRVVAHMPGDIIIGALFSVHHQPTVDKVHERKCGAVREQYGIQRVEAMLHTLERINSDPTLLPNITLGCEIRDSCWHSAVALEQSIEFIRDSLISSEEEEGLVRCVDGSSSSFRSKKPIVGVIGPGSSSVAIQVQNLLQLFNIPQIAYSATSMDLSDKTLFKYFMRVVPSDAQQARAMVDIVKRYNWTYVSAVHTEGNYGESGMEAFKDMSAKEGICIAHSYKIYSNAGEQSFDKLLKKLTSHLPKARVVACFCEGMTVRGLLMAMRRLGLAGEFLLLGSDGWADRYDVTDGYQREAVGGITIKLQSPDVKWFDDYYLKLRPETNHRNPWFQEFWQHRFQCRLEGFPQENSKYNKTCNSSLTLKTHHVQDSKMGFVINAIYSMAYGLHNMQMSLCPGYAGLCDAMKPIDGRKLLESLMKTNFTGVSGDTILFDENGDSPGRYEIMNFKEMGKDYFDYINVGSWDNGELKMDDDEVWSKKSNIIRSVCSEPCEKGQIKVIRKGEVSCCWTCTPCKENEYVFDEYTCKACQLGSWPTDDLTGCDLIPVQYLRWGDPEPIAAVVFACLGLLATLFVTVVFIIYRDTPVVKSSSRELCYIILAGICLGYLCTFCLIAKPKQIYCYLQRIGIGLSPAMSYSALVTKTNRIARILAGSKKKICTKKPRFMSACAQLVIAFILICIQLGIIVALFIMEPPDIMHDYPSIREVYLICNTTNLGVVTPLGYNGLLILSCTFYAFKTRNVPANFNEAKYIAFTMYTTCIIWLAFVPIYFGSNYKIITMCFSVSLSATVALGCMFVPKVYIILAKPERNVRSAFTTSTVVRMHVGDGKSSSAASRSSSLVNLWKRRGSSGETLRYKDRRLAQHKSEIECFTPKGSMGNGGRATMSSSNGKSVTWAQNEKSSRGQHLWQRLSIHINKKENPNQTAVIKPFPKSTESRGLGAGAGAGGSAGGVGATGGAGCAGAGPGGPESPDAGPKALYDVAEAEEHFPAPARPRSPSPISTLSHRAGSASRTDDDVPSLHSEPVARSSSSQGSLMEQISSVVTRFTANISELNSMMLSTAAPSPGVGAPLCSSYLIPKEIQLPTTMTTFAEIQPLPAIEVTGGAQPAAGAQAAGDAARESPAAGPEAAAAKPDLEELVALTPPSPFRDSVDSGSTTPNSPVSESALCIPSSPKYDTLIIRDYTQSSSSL

[10] = molecular target: Metabotropic glutamate receptor 5 (Rattus norvegicus, UniProt P31424); experiment: Tested for displacement of [3H]3-methoxy-5-(pyridin-2-ylethynyl) pyridine from Metabotropic glutamate receptor 5 in rat cortical membrane; format: cell membranes
Sequence of Metabotropic glutamate receptor 5 (Rattus norvegicus, UniProt P31424) (P31424 whole entry): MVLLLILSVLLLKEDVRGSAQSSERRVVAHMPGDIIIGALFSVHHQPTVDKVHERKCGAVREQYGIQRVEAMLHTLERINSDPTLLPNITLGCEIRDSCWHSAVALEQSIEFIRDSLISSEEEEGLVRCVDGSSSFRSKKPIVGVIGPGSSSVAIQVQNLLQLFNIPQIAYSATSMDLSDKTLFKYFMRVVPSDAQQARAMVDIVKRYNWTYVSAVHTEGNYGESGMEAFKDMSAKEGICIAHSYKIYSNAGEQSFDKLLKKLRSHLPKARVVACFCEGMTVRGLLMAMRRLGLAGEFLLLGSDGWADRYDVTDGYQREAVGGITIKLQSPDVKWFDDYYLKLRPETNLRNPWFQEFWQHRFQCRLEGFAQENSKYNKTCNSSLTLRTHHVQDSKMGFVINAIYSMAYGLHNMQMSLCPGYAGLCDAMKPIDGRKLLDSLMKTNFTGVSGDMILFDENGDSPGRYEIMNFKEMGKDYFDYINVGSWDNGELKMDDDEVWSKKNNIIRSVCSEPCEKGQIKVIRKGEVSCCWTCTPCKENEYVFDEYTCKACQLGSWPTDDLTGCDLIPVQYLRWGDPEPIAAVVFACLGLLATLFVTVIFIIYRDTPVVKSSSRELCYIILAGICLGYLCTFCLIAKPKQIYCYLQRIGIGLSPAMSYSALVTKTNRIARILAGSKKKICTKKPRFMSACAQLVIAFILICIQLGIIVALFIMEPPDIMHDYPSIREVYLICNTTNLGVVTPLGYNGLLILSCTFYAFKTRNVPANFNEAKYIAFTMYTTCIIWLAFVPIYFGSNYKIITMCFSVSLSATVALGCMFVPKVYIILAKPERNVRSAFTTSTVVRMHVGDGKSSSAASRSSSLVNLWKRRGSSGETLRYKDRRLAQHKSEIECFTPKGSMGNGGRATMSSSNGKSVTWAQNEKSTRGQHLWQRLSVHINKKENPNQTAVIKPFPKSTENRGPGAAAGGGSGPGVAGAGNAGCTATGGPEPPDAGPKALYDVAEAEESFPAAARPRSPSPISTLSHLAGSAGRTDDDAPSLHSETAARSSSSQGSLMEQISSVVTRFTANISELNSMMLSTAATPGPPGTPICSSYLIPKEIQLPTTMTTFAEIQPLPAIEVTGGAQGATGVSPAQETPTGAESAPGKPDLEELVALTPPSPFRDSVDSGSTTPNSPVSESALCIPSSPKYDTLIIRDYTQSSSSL
How it was run: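 Rat cortical membranes; displacement of [3H]-3-methoxy-5-(pyridin-2-ylethynyl)pyridine bound to native mGlu5. Geometric mean with standard deviation and number of replicates.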

[11] = molecular target: T1, Amine oxidase [flavin-containing] A; experiment: Tested for in vitro antagonistic activity against Monoamine oxidase; format: functional
How it was run: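 Radioligand displacement of [125I]RTI-55 ([125I]methyl (1R,2S,3S,5S)-3-(4-iodophenyl)-8-methyl-8-azabicyclo[3.2.1]octane-2-carboxylate) from MAO-A. Compounds were first screened at 10 µM.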

[12] = as §2; format: ADME, organism-based; conditions: ip, read-out: Plasma level; how it was run: as §1
[13] = molecular target: T2, Glutamate receptor ionotropic, NMDA 2B; experiment: Tested for in vitro antagonistic activity against human N-methyl-D-aspartate glutamate receptor 2B; format: functional; how it was run: as §3

Sequence of Metabotropic glutamate receptor 1 (Q13255 whole entry): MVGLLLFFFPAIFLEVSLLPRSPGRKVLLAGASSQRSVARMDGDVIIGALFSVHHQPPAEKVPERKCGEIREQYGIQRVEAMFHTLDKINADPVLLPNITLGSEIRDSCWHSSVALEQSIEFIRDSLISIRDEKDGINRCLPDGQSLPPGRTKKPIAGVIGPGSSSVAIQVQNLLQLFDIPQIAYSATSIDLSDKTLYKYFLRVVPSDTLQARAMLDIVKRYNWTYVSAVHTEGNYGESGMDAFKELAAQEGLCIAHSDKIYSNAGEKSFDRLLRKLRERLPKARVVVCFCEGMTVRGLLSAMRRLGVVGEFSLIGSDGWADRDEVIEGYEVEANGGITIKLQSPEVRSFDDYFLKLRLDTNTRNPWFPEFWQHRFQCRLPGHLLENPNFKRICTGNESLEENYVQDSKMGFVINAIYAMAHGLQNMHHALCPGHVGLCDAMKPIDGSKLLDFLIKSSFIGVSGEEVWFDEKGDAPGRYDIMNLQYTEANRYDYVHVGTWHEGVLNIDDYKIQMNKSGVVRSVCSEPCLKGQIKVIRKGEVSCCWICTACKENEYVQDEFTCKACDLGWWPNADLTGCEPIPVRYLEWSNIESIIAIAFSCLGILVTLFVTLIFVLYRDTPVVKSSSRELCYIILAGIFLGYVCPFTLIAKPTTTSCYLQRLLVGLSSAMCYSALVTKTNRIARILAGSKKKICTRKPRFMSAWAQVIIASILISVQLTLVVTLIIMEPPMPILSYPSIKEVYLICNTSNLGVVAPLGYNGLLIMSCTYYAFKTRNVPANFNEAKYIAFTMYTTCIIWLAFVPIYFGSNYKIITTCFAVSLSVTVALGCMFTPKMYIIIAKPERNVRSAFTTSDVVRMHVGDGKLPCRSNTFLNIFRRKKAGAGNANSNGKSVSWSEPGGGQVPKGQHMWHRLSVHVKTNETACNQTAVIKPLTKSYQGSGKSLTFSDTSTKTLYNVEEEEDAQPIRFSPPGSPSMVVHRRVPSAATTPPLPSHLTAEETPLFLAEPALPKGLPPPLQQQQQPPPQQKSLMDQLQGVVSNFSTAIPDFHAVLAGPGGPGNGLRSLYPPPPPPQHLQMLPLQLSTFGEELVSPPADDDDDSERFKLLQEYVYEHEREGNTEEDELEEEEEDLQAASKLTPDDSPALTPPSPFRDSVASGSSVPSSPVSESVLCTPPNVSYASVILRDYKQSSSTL

logD [4]	IC50 [9] [nM]	Ki [10] [nM]	Structure (SMILES)	further results
2.1	–	–	Cc1nc(C#Cc2cccnc2)cs1	IC50 [1]: > 100000 nM; ED50 (Rattus norvegicus [2]): 1 mg/kg; concentration (Rattus norvegicus [3]): 1400 nM; IC50 [5]: 30000 nM; concentration (Rattus norvegicus [6]): 1200 nM; concentration (Rattus norvegicus [7]): 1000 nM; IC50 [8]: > 300000 nM
2.1	122	214	Cc1nc(C#Cc2ccncc2)cs1	–
3.3	6	6	Cc1nc(C#Cc2ccccc2)cs1	–
2.6	97	142	C(#Cc1cscn1)c1ccccc1	–
1.9	53	48	Cc1nc(C#Cc2ccccn2)cs1	–
2.6	13	32	Cc1csc(C#Cc2ccccc2)n1	–
3.2	81	153	C(#Cc1nccs1)c1ccccc1	–
3.5	–	–	Cc1cccc(C#Cc2ccccc2)n1	IC50 [1]: > 100000 nM; ED50 (Rattus norvegicus [2]): 5 mg/kg; concentration (Rattus norvegicus [3]): 830 nM; IC50 [11]: 8000 nM; concentration [12]: 390 nM; concentration (Rattus norvegicus [7]): 210 nM; IC50 [13]: 18000 nM

Reference: ChEMBL document CHEMBL1145097 (J Med Chem, 2003)
